The source of these data is ChEMBL document CHEMBL1154571, “A cytotoxic sesquiterpene caffeate from the liverwort Bazzanianovae-zelandiae” (2000).

≈ marks a conversion by molar mass, not a printed value. Some results are limits rather than exact numbers.

As a reminder, the GI50 is the concentration that inhibits growth by half.

Assay type in all cases: functional
Assay [1] deals with P388. Nature of the assay: Cytotoxicity against mouse P388 cells after 72 hrs by MTT assay. The gist of the method:
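P-388D1 murine leukemia cells (ATCC CCL 46) were incubated 72 h with a two-fold dilution series of sample. Growth was read by MTT tetrazolium staining absorbance. The concentration giving 50% of solvent-control growth was determined. Values are means of replicates. Mitomycin C at 0.06 μg/mL served as positive control.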
On the technique in general: Tetrazolium dyes change colour on reduction, which living cells bring about.

A short description of assay [2]: Cytotoxicity against human NCI60 cells.
In a further assay the test system is CCRF-CEM. Nature of the assay: Cytotoxicity against human CCRF-CEM cells.
A further assay concerns NCI-H522. Description: Cytotoxicity against human NCI-H522 cells.
Assay [3] relates to P388. Nature of the assay: Cytotoxicity against mouse P388 cells at 0.06 ug/mL after 72 hrs by MTT assay. To be noted: P388, 72 h, read-out: GI. The method, boiled down: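 Mitomycin C positive control at 0.06 μg/mL on P-388D1 murine leukemia cells (ATCC CCL 46), 72 h incubation. Growth was read by MTT tetrazolium absorbance and expressed as percent inhibition relative to a solvent control.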

Where [4] appears, read: Mus musculus, P388, 72 h, read-out: GI50.

Take `C=C1CCC2CC1C(C)(C)CC(OC(=O)/C=C/c1ccc(O)c(O)c1)/C=C\2C` (stereo unspecified) [BAZZANENEYL CAFFEATE]: the concentration for 50% growth inhibition (GI50) with P388 [1] (setting [4]) was found to be 0.9 µg/mL (≈ 2.35 µM).

As to `CC(C)=CCOC(=O)/C=C/c1ccc(O)c(O)c1` [PRENYL CAFFEATE], the GI50 in the assay on P388 [1] (setting [4]) is 6.9 µg/mL (≈ 27.8 µM).

`O=C(/C=C/c1ccc(O)c(O)c1)O[C@H](C(=O)O)[C@H](OC(=O)/C=C/c1ccc(O)c(O)c1)C(=O)O` [CHICORIC ACID]: the concentration for 50% growth inhibition (GI50) in the assay on P388 [1] (setting [4]) was greater than 25 µg/mL.

Turning to `C[C@@H]1CC[C@@]2(C)[C@H](C)/C(=C/CO)CC[C@@]12C` [NAVICULOL], the GI50 in the assay with P388 [1] (setting [4]) is greater than 25 µg/mL.

Consider `C[C@@H]1CC[C@@]2(C)[C@H](C)/C(=C\COC(=O)/C=C/c3ccc(O)c(O)c3)CC[C@@]12C` [NAVICULYL CAFFEATE], for which the 50% growth inhibitory concentration (GI50) in the assay on P388 [1] came to 1.1 µg/mL (≈ 2.86 µM); with P388 [1] (setting [4]), 0.8 µg/mL (≈ 2.08 µM); in assay [2] it was 2.5 µg/mL (≈ 6.5 µM); with CCRF-CEM, 0.4 µg/mL (≈ 1.04 µM); in the assay with NCI-H522, 0.5 µg/mL (≈ 1.3 µM).

In the case of `CO[C@@]12[C@H](COC(N)=O)C3=C(C(=O)C(C)=C(N)C3=O)N1C[C@@H]1N[C@@H]12` [MITOMYCIN], in the assay on P388 [3], the inhibition of growth at 0.06 µg/mL was 43%.

Turning to `O=C(O)/C=C/c1ccc(O)c(O)c1` [CAFFEIC ACID], the GI50 with P388 [1] (setting [4]) was greater than 25 µg/mL.
